# Laboratory results as given in ChEMBL document CHEMBL1145462, “In vivo pharmacodynamic activity of the glycopeptide dalbavancin” (Antimicrob Agents Chemother, 2007).
# Columns and labels:
# Staphylococcus aureus [1] = assay: AUC/MIC ratio of Staphylococcus aureus 31005 infected neutropenic mouse thigh infection model at 49.3 mg/kg, ip administered every 24 hrs by static effect experiment; format: functional; conditions: route intraperitoneal
# Staphylococcus aureus [2] = assay: AUC/MBC ratio of Staphylococcus aureus ATCC 25923 infected neutropenic mouse thigh infection model at 42.7 mg/kg, ip administered every 24 hrs by static effect experiment; format: functional; conditions: route intraperitoneal
# Staphylococcus aureus [3] = assay: AUC/MBC ratio of Staphylococcus aureus 33591 infected neutropenic mouse thigh infection model at 22.3 mg/kg, ip administered every 24 hrs by static effect experiment; format: functional; conditions: route intraperitoneal
# Staphylococcus aureus [4] = assay: AUC/MBC ratio of methicillin-resistant Staphylococcus aureus infected neutropenic mouse thigh infection model at 37.7 mg/kg, ip administered every 24 hrs by static effect experiment; format: functional; conditions: route intraperitoneal
# Staphylococcus aureus [5] = assay: AUC/MIC ratio of Staphylococcus aureus 31005 infected neutropenic mouse thigh infection model at 67.7 mg/kg, ip administered every 72 hrs by static effect experiment; format: functional; conditions: route intraperitoneal
# Streptococcus pneumoniae [6] = assay: AUC/MIC ratio of Streptococcus pneumoniae 1199 infected neutropenic mouse thigh infection model at 0.49 mg/kg, ip administered every 24 hrs by 1-log killing experiment; format: functional; conditions: route intraperitoneal
# Streptococcus pneumoniae [7] = assay: AUC/MIC ratio of Streptococcus pneumoniae 1325 infected neutropenic mouse thigh infection model at 1.6 mg/kg, ip administered every 24 hrs by 1-log killing experiment; format: functional; conditions: route intraperitoneal
# Staphylococcus aureus [8] = assay: AUC/MBC ratio of Staphylococcus aureus ATCC 25923 infected neutropenic mouse thigh infection model at 51.2 mg/kg, ip administered every 24 hrs by 1-log killing experiment; format: functional; conditions: route intraperitoneal
# Streptococcus pneumoniae [9] = assay: AUC/MIC ratio of Streptococcus pneumoniae 1199 infected neutropenic mouse thigh infection model at 0.85 mg/kg, ip administered every 72 hrs by 1-log killing experiment; format: functional; conditions: route intraperitoneal
# Staphylococcus aureus [10] = assay: AUC/MIC ratio of Staphylococcus aureus ATCC 25923 infected neutropenic mouse thigh infection model at 185 mg/kg, ip administered every 72 hrs by 1-log killing experiment; format: functional; conditions: route intraperitoneal
# Staphylococcus aureus [11] = assay: AUC/MIC ratio of Staphylococcus aureus Smith infected neutropenic mouse thigh infection model at 95 mg/kg, ip administered every 72 hrs by 1-log killing experiment; format: functional; conditions: route intraperitoneal
# Staphylococcus aureus [12] = assay: AUC/MBC ratio of Staphylococcus aureus 307109 infected neutropenic mouse thigh infection model at 34 mg/kg, ip administered every 72 hrs by 1-log killing experiment; format: functional; conditions: route intraperitoneal
# Streptococcus pneumoniae [13] = assay: AUC/MIC ratio of Streptococcus pneumoniae 1199 infected neutropenic mouse thigh infection model at 0.57 mg/kg, ip administered every 24 hrs by 2-log killing experiment; format: functional; conditions: route intraperitoneal
# Streptococcus pneumoniae [14] = assay: AUC/MIC ratio of Streptococcus pneumoniae ATCC 10813 infected neutropenic mouse thigh infection model at 1.75 mg/kg, ip administered every 24 hrs by 2-log killing experiment; format: functional; conditions: route intraperitoneal
# Staphylococcus aureus [15] = assay: AUC/MBC ratio of Staphylococcus aureus Smith infected neutropenic mouse thigh infection model at 73.5 mg/kg, ip administered every 24 hrs by 2-log killing experiment; format: functional; conditions: route intraperitoneal
# Streptococcus pneumoniae [16] = assay: AUC/MIC ratio of Streptococcus pneumoniae 1325 infected neutropenic mouse thigh infection model at 1.16 mg/kg, ip administered every 72 hrs by 2-log killing experiment; format: functional; conditions: route intraperitoneal
# Staphylococcus aureus [17] = assay: AUC/MIC ratio of Staphylococcus aureus ATCC 25923 infected neutropenic mouse thigh infection model at 214 mg/kg, ip administered every 72 hrs by 2-log killing experiment; format: functional; conditions: route intraperitoneal
# Staphylococcus aureus [18] = assay: AUC/MIC ratio of methicillin-resistant Staphylococcus aureus infected neutropenic mouse thigh infection model at 85 mg/kg, ip administered every 72 hrs by 2-log killing experiment; format: functional; conditions: route intraperitoneal
# Staphylococcus aureus [19] = assay: AUC/MBC ratio of Staphylococcus aureus 33591 infected neutropenic mouse thigh infection model at 114 mg/kg, ip administered every 72 hrs by 2-log killing experiment; format: functional; conditions: route intraperitoneal
# Staphylococcus aureus [20] = assay: AUC/MBC ratio of methicillin-resistant Staphylococcus aureus infected neutropenic mouse thigh infection model at 85 mg/kg, ip administered every 72 hrs by 2-log killing experiment; format: functional; conditions: route intraperitoneal
# Staphylococcus aureus [21] = assay: AUC/MBC ratio of Staphylococcus aureus Smith infected neutropenic mouse thigh infection model at 148 mg/kg, ip administered every 72 hrs by 2-log killing experiment; format: functional; conditions: route intraperitoneal
# Streptococcus pneumoniae [22] = assay: AUC/MIC ratio of Streptococcus pneumoniae 1293 infected neutropenic mouse thigh infection model at 1.01 mg/kg, ip administered every 72 hrs by static effect experiment; format: functional; conditions: route intraperitoneal
# Streptococcus pneumoniae [23] = assay: Antibacterial activity against Streptococcus pneumoniae 1293 by microdilution method; format: functional
# Outline: (§1)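 MIC and MBC were determined by CLSI broth microdilution, in duplicate on at least two occasions. Staphylococci were grown in Mueller-Hinton broth and agar; pneumococci were plated on sheep blood agar.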
# Streptococcus pneumoniae [24] = assay: Antibacterial activity against Streptococcus pneumoniae 1325 by microdilution method; format: functional; outline: as §1
# Staphylococcus aureus [25] = assay: Antibacterial activity against Staphylococcus aureus Smith by microdilution method; format: functional
# Outline: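 MICs in duplicate on at least two occasions by standard CLSI broth microdilution; S. aureus grown and quantified in Mueller-Hinton broth/agar.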
# [26] = Half life in bacterial pathogen-infected neutropenic Swiss ICR mouse thigh infection model at 2.5 mg/kg, ip; format: ADME, organism-based; set-up: dose 2.5 mg/kg, route intraperitoneal; conditions: in vivo
# Outline: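 Single ip dose (0.2 ml) given to thigh-infected neutropenic ICR Swiss mice. Retro-orbital blood taken from groups of three at 0.5–96 h; plasma assayed microbiologically with Bacillus subtilis (detection limit 0.10 mg/liter). Half-life derived by linear least-squares regression within a noncompartmental analysis.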
# [27] = Cmax in bacterial pathogen-infected neutropenic Swiss ICR mouse thigh infection model at 5 mg/kg, ip; format: ADME, organism-based; set-up: dose 5 mg/kg, route intraperitoneal; conditions: in vivo
# Outline: (§2)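 Thigh-infected neutropenic mice received single intraperitoneal doses (2.5, 5, 10, 20, 40, 80 mg/kg; 0.2 ml/dose). Blood was drawn by retroorbital aspiration from groups of three mice at 0.5, 1, 2, 4, 6, 24, 48, 72 and 96 h. Plasma levels were measured by microbiologic assay with Bacillus subtilis (detection limit 0.10 mg/liter). Noncompartmental analysis was used: half-life by linear least-squares regression, AUC by trapezoidal rule.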
# [28] = Half life in bacterial pathogen-infected neutropenic Swiss ICR mouse thigh infection model at 10 mg/kg, ip; format: ADME, organism-based; set-up: dose 10 mg/kg, route intraperitoneal; conditions: in vivo; outline: as §2
# Mus musculus = assay: AUC in bacterial pathogen-infected neutropenic Swiss ICR mouse thigh infection model at 10 mg/kg, ip; format: ADME, organism-based; set-up: dose 10 mg/kg, route intraperitoneal; conditions: in vivo; outline: as §2
# [29] = Cmax in bacterial pathogen-infected neutropenic Swiss ICR mouse thigh infection model at 10 mg/kg, ip; format: ADME, organism-based; set-up: dose 10 mg/kg, route intraperitoneal; conditions: in vivo; outline: as §2
# Streptococcus pneumoniae [30] = assay: Bactericidal activity against penicillin-susceptible Streptococcus pneumoniae ATCC 10813 infected neutropenic Swiss ICR mouse thigh infection model assessed as drug level causing 2-log reduction of bacterial count at 1.34 mg/kg, ip dosed every 24 hrs; format: functional; conditions: route intraperitoneal
# Outline: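 Neutropenic mice (cyclophosphamide ip 150 mg/kg day −4, 100 mg/kg day −1, then every 48 h) received 0.1 ml log-phase inoculum per thigh under halothane. Intraperitoneal dalbavancin started 2 h later and was given for 6 days at q12h, q24h, q36h or q72h, two mice per regimen. Thigh CFU were counted at 144 h. Endpoint doses relative to start-of-therapy counts came from Hill-model nonlinear regression and are expressed per 24 h.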
# Streptococcus pneumoniae [31] = assay: AUC/MIC ratio of Streptococcus pneumoniae 1396 infected neutropenic mouse thigh infection model at 0.69 mg/kg, ip administered every 72 hrs by 2-log killing experiment; conditions: route intraperitoneal
smiles,measurement,setting,value
CN[C@H]1C(=O)N[C@@H]2Cc3ccc(cc3)Oc3cc4cc(c3O[C@@H]3O[C@H](C(=O)O)[C@@H](O)[C@H](O)[C@H]3NC(=O)CCCCCCCCC(C)C)Oc3ccc(cc3Cl)[C@@H](O)[C@@H]3NC(=O)[C@H](NC(=O)[C@@H]4NC(=O)[C@@H](NC2=O)c2cc(cc(O)c2Cl)Oc2cc1ccc2O)c1ccc(O)c(c1)-c1c(O[C@H]2O[C@H](CO)[C@@H](O)[C@H](O)[C@@H]2O)cc(O)cc1[C@@H](C(=O)NCCCN(C)C)NC3=O [DALBAVANCIN],RatioAUC/MIC,Staphylococcus aureus [1],483
same,Ratio,Staphylococcus aureus [2],52
same,Ratio,Staphylococcus aureus [3],46
same,Ratio,Staphylococcus aureus [4],93
same,RatioAUC/MIC,Staphylococcus aureus [5],223
same,RatioAUC/MIC,Streptococcus pneumoniae [6],19.4
same,RatioAUC/MIC,Streptococcus pneumoniae [7],31.8
same,Ratio,Staphylococcus aureus [8],60
same,RatioAUC/MIC,Streptococcus pneumoniae [9],12.1
same,RatioAUC/MIC,Staphylococcus aureus [10],317
same,RatioAUC/MIC,Staphylococcus aureus [11],163
same,Ratio,Staphylococcus aureus [12],12.9
same,RatioAUC/MIC,Streptococcus pneumoniae [13],22.7
same,RatioAUC/MIC,Streptococcus pneumoniae [14],9.9
same,Ratio,Staphylococcus aureus [15],173
same,RatioAUC/MIC,Streptococcus pneumoniae [16],17.6
same,RatioAUC/MIC,Staphylococcus aureus [17],367
same,RatioAUC/MIC,Staphylococcus aureus [18],292
same,Ratio,Staphylococcus aureus [19],94
same,Ratio,Staphylococcus aureus [20],70
same,Ratio,Staphylococcus aureus [21],122
same,RatioAUC/MIC,Streptococcus pneumoniae [22],14.1
same,MBC,Streptococcus pneumoniae [23],4 ng/mL
same,MIC,Streptococcus pneumoniae [23],4 ng/mL
same,MBC,Streptococcus pneumoniae [24],8 ng/mL
same,MIC,Streptococcus pneumoniae [24],8 ng/mL
same,MBC,Staphylococcus aureus [25],250 ng/mL
same,MIC,Staphylococcus aureus [25],60 ng/mL
same,half-life,[26],13.1 h
same,Cmax,[27],29000 ng/mL
same,half-life,[28],12.5 h
same,AUC,Mus musculus,579 µg·h/mL
same,Cmax,[29],34800 ng/mL
same,Activity,Streptococcus pneumoniae [30],1.75
same,RatioAUC/MIC,Streptococcus pneumoniae [31],4.8
